{"source": "paper PMC8157400", "about": "(Chemical Science, 2020)", "key": {"[1]": {"tested_on": "KHYG-1/CD16a-158V NK cells co-cultured with IGROV-1 cells", "assay": "IFN-γ secretion from NK cells, ELISA", "format": "cell-based, human"}, "IGROV-1 cells [2]": {"tested_on": "IGROV-1 cells", "assay": "ADCC assay", "format": "cell-based, human"}, "[3]": {"tested_on": "KHYG-1/CD16a-158V cells co-cultured with IGROV-1 cells", "assay": "CD107a mobilization assay, flow cytometry", "format": "cell-based, human", "conditions": "Fc-ARM2 10 nM + anti-CD20 100 nM, 6 h, E/T = 1", "summary_of_the_method": "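Human NK line KHYG-1 expressing CD16a-158V co-cultured 6 h with FR-α+ IGROV-1 ovarian adenocarcinoma cells (E/T 1) with the indicated reagents. Surface CD107a on NK cells read by flow cytometry. Mean ± SEM; two experimental repeats; one-way ANOVA with Tukey's multiple comparison test.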"}, "IGROV-1 cells (FR-α+)": {"tested_on": "IGROV-1 cells (FR-α+)", "assay": "Antibody recruitment to cancer cells, fluorescence microscopy", "format": "cell-based, human", "conditions": "Fc-ARM2 100 nM"}, "IGROV-1 cells [4]": {"tested_on": "IGROV-1 cells", "assay": "Mouse IgG recruitment and NK cell activation", "format": "cell-based, human", "conditions": "Fc-ARM2 10 nM, mouse IgG 100 nM; flow cytometry n = 4; ADCC 16 h n = 3; Fig. S11"}, "IGROV-1 cells [5]": {"tested_on": "IGROV-1 cells", "assay": "Antibody recruitment / binding on cells, flow cytometry", "format": "cell-based, human"}, "[6]": {"tested_on": "A549 lung cancer cells (FR-α−)", "assay": "ADCC assay", "format": "cell-based, human", "conditions": "Fc-ARM2 + anti-CD20, 16 h, E/T 1-8, n = 3, Fig. S7"}, "IGROV-1 cells [7]": {"tested_on": "IGROV-1 cells", "conditions": "IGROV-1 cells (EGFR/FR-α double positive); cited from earlier work"}, "folate receptor-a (FR-α)": {"tested_on": "folate receptor-a (FR-α)", "conditions": "cited from earlier work"}}}
{"compound": "CC(C)C[C@@H]1NC(=O)[C@H](Cc2c[nH]cn2)NC(=O)[C@H](Cc2c[nH]c3ccccc23)NC(=O)[C@H](C)NC(=O)[C@@H]2CSSC[C@H](NC(=O)[C@H](Cc3c[nH]c4ccccc34)NC(=O)[C@H](C(C)C)NC(=O)[C@H](CC(C)C)NC(=O)[C@H](CCC(=O)O)NC(=O)CNC1=O)C(=O)N[C@@H]([C@@H](C)O)C(=O)N[C@H](C(N)=O)CSSC[C@H](NC(=O)CCOCCOCCOCCOCCOCCOCCNC(=O)CC[C@H](NC(=O)c1ccc(NCc3cnc4nc(N)[nH]c(=O)c4n3)cc1)C(=O)O)C(=O)N[C@@H](CC(=O)O)C(=O)N2", "note": "[Fc-ARM2]", "values": [{"measurement": "IFN-γ secretion from NK cells", "setting": "[1]; Fc-ARM2 + anti-CD20, E/T = 8, ELISA of supernatant, Fig. 3B", "value": "secretion of interferon-γ (IFN-γ)"}, {"measurement": "IFN-γ secretion from NK cells after 16 h", "setting": "[1]; Fc-ARM + anti-CD20, E/T = 4, 16 h, Fig. S8", "value": "induced a higher amount of IFN-γ secretion"}, {"measurement": "ADCC (% cytotoxicity) with recruited anti-CD20", "setting": "IGROV-1 cells [2]; Fc-ARM 10 nM + anti-CD20 100 nM, 16 h, E/T 1-8, LDH assay, n = 3", "value": "showed clear target cell killing"}, {"measurement": "ADCC with increasing concentration of anti-CD20", "setting": "IGROV-1 cells [2]; Fc-ARM 10 nM, E/T = 8, 16 h, n = 3, Fig. 4C", "value": "induced ADCC more effectively"}, {"measurement": "ADCC (% cytotoxicity) with excess FA", "setting": "IGROV-1 cells [2]; Fc-ARM2 10 nM + anti-CD20 100 nM + FA (1 μM), 16 h", "value": "eliminated by excess FA"}, {"measurement": "ADCC with Fc fragment of anti-CD20", "setting": "IGROV-1 cells [2]; Fc-ARM2 + Fc fragment of anti-CD20 mAb, n = 3, Fig. 4D", "value": "induced cytotoxicity upon recruitment by Fc-ARM2"}, {"measurement": "ADCC (% cytotoxicity) after 6, 8 and 16 h co-culture", "setting": "IGROV-1 cells [2]; Fc-ARM + anti-CD20, E/T = 4, Fig. 4B", "value": "showed higher cytotoxicity compared with Fc-ARM1 + anti-CD20"}, {"measurement": "Surface mobilization of CD107a on NK cells", "setting": "[3]", "value": "surface mobilization of CD107a"}, {"measurement": "Recruitment of Fc-fluorescein (Fc-fluo) to cells", "setting": "IGROV-1 cells (FR-α+); Fc-fluo 500 nM", "value": "recruited the papain-digested Fc fragment of IgG1"}, {"measurement": "Recruitment of IgG-FITC to cells", "setting": "IGROV-1 cells (FR-α+); IgG-FITC 500 nM, 30 min, 4 °C", "value": "successfully recruited FITC-labeled human IgG (IgG-FITC) to IGROV-1 cells"}, {"measurement": "Recruitment of IgG-FITC to cells with excess FA", "setting": "IGROV-1 cells (FR-α+); IgG-FITC 500 nM, FA 100 µM as competitor", "value": "diminished IgG-derived fluorescence"}, {"measurement": "Recruitment of mouse IgG and ADCC", "setting": "IGROV-1 cells [4]", "value": "did not work with mouse IgG"}, {"measurement": "Amount of recruited IgG-FITC (MFI)", "setting": "IGROV-1 cells [5]; 10 nM Fc-ARM, increasing IgG-FITC, n = 3, Fig. 2E", "value": "recruited a higher amount of IgG-FITC compared with Fc-ARM1"}, {"measurement": "ADCC against A549 cells", "setting": "[6]", "value": "ADCC was not induced"}]}
{"compound": "CC(C)C[C@@H]1NC(=O)[C@H](Cc2c[nH]cn2)NC(=O)[C@H](Cc2c[nH]c3ccccc23)NC(=O)[C@H](C)NC(=O)[C@@H](NC(=O)[C@H](CC(=O)O)NC(=O)CCOCCOCCOCCOCCOCCOCCNC(=O)CC[C@H](NC(=O)c2ccc(NCc3cnc4nc(N)[nH]c(=O)c4n3)cc2)C(=O)O)CSSC[C@@H](C(=O)N[C@H](C(N)=O)[C@@H](C)O)NC(=O)[C@H](Cc2c[nH]c3ccccc23)NC(=O)[C@H](C(C)C)NC(=O)[C@H](CC(C)C)NC(=O)[C@H](CCC(=O)O)NC(=O)CNC1=O", "note": "[Fc-ARM1]", "values": [{"measurement": "ADCC (% cytotoxicity) after 4 h co-culture", "setting": "IGROV-1 cells [2]; Fc-ARM + anti-CD20, 4 h, E/T 1-8, n = 3, Fig. 4A", "value": "did not show detectable cytotoxicity"}, {"measurement": "Effect on ADCC activity of anti-EGFR mAb", "setting": "IGROV-1 cells [7]", "value": "inhibited the ADCC activity"}, {"measurement": "Change in MFI of fluorescein-labeled anti-EGFR mAb on cells", "setting": "IGROV-1 cells [5]; 10 nM Fc-ARM1 added, Fig. S9A", "value": "about a six-fold increase in MFI"}]}
{"compound": "Nc1nc(=O)c2nc(CNc3ccc(C(=O)N[C@@H](CCC(=O)O)C(=O)O)cc3)cnc2[nH]1", "note": "[FA, folic acid]", "values": [{"measurement": "Affinity to FR-α", "setting": "folate receptor-a (FR-α)", "value": "sub-nanomolar"}]}
